Test results published in ChEMBL document CHEMBL1770101, “Synthesis, anti-inflammatory activity and COX-1/COX-2 inhibition of novel substituted cyclic imides. Part 1: Molecular docking study” (Eur J Med Chem, 2011).

Key:
[1] = molecular target: T1, Prostaglandin G/H synthase 1 (Ovis aries, UniProt P05979); assay: Inhibition of ovine COX1 after 5 mins by enzyme immunoassay
T1 sequence (P05979 whole entry): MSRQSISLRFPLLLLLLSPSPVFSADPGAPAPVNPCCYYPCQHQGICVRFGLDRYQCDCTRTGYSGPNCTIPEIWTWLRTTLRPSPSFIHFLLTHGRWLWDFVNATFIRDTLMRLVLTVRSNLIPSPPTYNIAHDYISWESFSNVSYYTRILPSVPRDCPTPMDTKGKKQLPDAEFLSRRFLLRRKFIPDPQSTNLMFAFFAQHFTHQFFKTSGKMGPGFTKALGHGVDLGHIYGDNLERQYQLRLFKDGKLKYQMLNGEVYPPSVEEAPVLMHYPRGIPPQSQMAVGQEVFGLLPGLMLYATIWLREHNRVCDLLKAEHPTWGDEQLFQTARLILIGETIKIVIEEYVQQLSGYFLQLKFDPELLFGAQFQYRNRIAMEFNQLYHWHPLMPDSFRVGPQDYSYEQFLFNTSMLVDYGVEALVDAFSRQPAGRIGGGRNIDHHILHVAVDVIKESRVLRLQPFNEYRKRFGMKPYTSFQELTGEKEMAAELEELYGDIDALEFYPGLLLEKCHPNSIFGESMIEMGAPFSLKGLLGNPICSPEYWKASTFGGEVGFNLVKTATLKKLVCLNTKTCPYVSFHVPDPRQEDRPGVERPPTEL

Rattus norvegicus [2] = assay: Antiinflammatory activity in Sprague-Dawley rat assessed as inhibition of carrageenan-induced paw edema at 100 mg/kg, ip after 1 hr by plethysmometer; assay type: functional; details: route intraperitoneal
Outline: (§1)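 Male Sprague-Dawley rats (250 g), fasted at least 16 h with free access to water, six per group. Test compound given IP at 100 mg/kg as 1 mL suspension in 0.5% methyl cellulose.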

Rattus norvegicus [3] = assay: Antiinflammatory activity in Sprague-Dawley rat assessed as inhibition of carrageenan-induced paw edema at 100 mg/kg, ip after 2 hrs by plethysmometer; assay type: functional; details: route intraperitoneal; outline: as §1
Rattus norvegicus [4] = assay: Antiinflammatory activity in ip dosed Sprague-Dawley rat assessed as inhibition of carrageenan-induced paw edema after 2 hrs by plethysmometer; assay type: functional
Outline: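 Male Sprague-Dawley rats (250 g), fasted at least 16 h with water available, six per group. Compounds dosed IP as 1 mL suspension in 0.5% methyl cellulose. Paw volume measured by water displacement plethysmometer before and after treatment. % inhibition = (1 − D/C) × 100 versus controls.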

SMILES | IC50 [1] [µM] | inhibition in vivo at 100 mg/kg (Rattus norvegicus [2]) [%] | inhibition in vivo at 100 mg/kg (Rattus norvegicus [3]) [%] | ED50 (Rattus norvegicus [4]) [mg/kg]
COc1cc(N2C(=O)c3ccc(C(C)(C)C)cc3C2=O)cc(OC)c1OC | > 100 | 60 | 89 | 146
CC(C)(C)c1ccc2c(c1)C(=O)N(c1cc(Cl)c(Cl)c(Cl)c1)C2=O | > 100 | 35 | 60 | 195
COc1cc(N2C(=O)c3cc(Cl)c(Cl)cc3C2=O)cc(OC)c1OC | > 100 | 59 | 80 | 186
O=C1c2cc(Cl)c(Cl)cc2C(=O)N1c1cc(Cl)c(Cl)c(Cl)c1 | > 100 | 75 | 65 | 187
COc1cc(N2C(=O)c3c(Cl)c(Cl)c(Cl)c(Cl)c3C2=O)cc(OC)c1OC | > 100 | – | 53 | 212
O=C1c2c(Cl)c(Cl)c(Cl)c(Cl)c2C(=O)N1c1cc(Cl)c(Cl)c(Cl)c1 | > 100 | 44 | 45 | 229
COc1cc(N2C(=O)c3c(Br)c(Br)c(Br)c(Br)c3C2=O)cc(OC)c1OC | > 100 | 42 | 55 | 213
O=C1c2c(Br)c(Br)c(Br)c(Br)c2C(=O)N1c1cc(Cl)c(Cl)c(Cl)c1 | > 100 | – | – | –
COc1cc(N2C(=O)c3cccc4cccc(c34)C2=O)cc(OC)c1OC | > 100 | 86 | 91 | 117
COc1cc(-n2c(=O)c3ccccc3c3ccccc3c2=O)cc(OC)c1OC | > 100 | 86 | 84 | 120
O=c1c2ccccc2c2ccccc2c(=O)n1-c1cc(Cl)c(Cl)c(Cl)c1 | > 100 | 75 | 72 | 150
COc1cc(N2C(=O)C3C(C2=O)C2(Cl)C(Cl)=C(Cl)C3(Cl)C2(Cl)Cl)cc(OC)c1OC (stereo not drawn) | > 100 | 36 | 34 | –
O=C1C2C(C(=O)N1c1cc(Cl)c(Cl)c(Cl)c1)C1(Cl)C(Cl)=C(Cl)C2(Cl)C1(Cl)Cl (stereo not drawn) | > 100 | 23 | 37 | –
O=C(O)Cc1ccccc1Nc1c(Cl)cccc1Cl [DICLOFENAC] | – | 88 | 89 | 114

Second part, led by results:

IC50 [1] [µM] | SMILES | inhibition in vivo at 100 mg/kg (Rattus norvegicus [2]) [%] | inhibition in vivo at 100 mg/kg (Rattus norvegicus [3]) [%] | ED50 (Rattus norvegicus [4]) [mg/kg]
> 100 | O=C1c2cccc3cccc(c23)C(=O)N1c1cc(Cl)c(Cl)c(Cl)c1 | 79 | 88 | 115
> 100 | COc1cc(N2C(=O)CCC2=O)cc(OC)c1OC | 20 | 40 | –
> 100 | O=C1CCC(=O)N1c1cc(Cl)c(Cl)c(Cl)c1 | 30 | 33 | –
> 100 | COc1cc(N2C(=O)[C@H]3CC=CC[C@H]3C2=O)cc(OC)c1OC | – | – | –
> 100 | O=C1[C@H]2CC=CC[C@H]2C(=O)N1c1cc(Cl)c(Cl)c(Cl)c1 | – | – | –
> 100 | COc1cc(N2C(=O)c3nccnc3C2=O)cc(OC)c1OC | 72 | 84 | 123
> 100 | O=C1c2nccnc2C(=O)N1c1cc(Cl)c(Cl)c(Cl)c1 | 47 | 73 | 175
> 100 | COc1cc(N2C(=O)c3ccccc3C2=O)cc(OC)c1OC | 43 | 67 | 185
> 100 | O=C1c2ccccc2C(=O)N1c1cc(Cl)c(Cl)c(Cl)c1 | 49 | 70 | 172
40 | COc1cc(N2C(=O)c3ccc([N+](=O)[O-])cc3C2=O)cc(OC)c1OC | 87 | 94 | 105
36.1 | O=C1c2ccc([N+](=O)[O-])cc2C(=O)N1c1cc(Cl)c(Cl)c(Cl)c1 | 79 | 79 | 122
> 100 | COc1cc(N2C(=O)c3ccc(C)cc3C2=O)cc(OC)c1OC | 84 | 94 | 107
> 100 | Cc1ccc2c(c1)C(=O)N(c1cc(Cl)c(Cl)c(Cl)c1)C2=O | 36 | 65 | 183
